# Most compounds without a hit are left out; they make up all but 9.6% or so of the library.
# bCat nuc transl: modulators of beta-catenin nuclear translocation, primary screen, imaging, HeLa cells, immunofluorescence, high-content. nuclear translocation activity, % at 5 µM. 0.3% of 190,000 active. AID 1665, 2009;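 active = nuclear translocation activity above 50% at 5 µM, with a well cell count of 50 or more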;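 note: per-cell ratio of nuclear to cytoplasmic median beta-catenin stain intensity; plate controls were DMSO negative control for no effect and GSK-3 inhibitor IX positive control for full effect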
#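 System: HeLa cells, endogenous beta-catenin; compound dosing: 5 µM primary single dose, 0.1% DMSO, 0.02–20 µM confirmation series; incubation: 24 h compound exposure at 37°C, 5% CO2; signal: beta-catenin immunofluorescence imaging with DAPI; evaluation: % activation, nuclear-to-cytoplasmic median beta-catenin signal ratio per cell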
# BaF3 parental: parental Ba/F3 cell viability inhibition, counter-screen for JAK2V617F inhibitor project, murine pro-B, CellTiter-Glo luminescence; CellTiter-Glo ATP luminescence; inhibition, % at 5.6 µM; 1.1% of 220,000 active;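 active = inhibition above a per-campaign cutoff, the mean inhibition of all tested compounds plus 3 SD, cut at about 27% in these data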;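 note: 0% = DMSO wells and 100% = JAK Inhibitor I control wells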
# L major viab: Leishmania major promastigote growth inhibition, primary screen. Leishmania major promastigotes, resazurin fluorescence viability. inhibition, % at 10 µM. AID 1063, 2008. 9% of 200,000 active; in the data active = inhibition above about 50%;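 note: promastigotes grown with compound for 44 hours at 28 °C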
# MT stabilizer: microtubule stabilizers in HeLa cells, primary screen, imaging, high-content imaging. HeLa tubulin immunostaining HCS, 24 h; share of cells brighter than vehicle mean+2SD. % tubulin-high responders, % at 10 µM. 0.83% of 200,000 active. AID 2205, 2009;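 active = plate Z-score above 3 for both tubulin-high and condensed-nucleus cell shares, with cell loss under 80%, at 10 µM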;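 note: anti alpha tubulin signal scored within the nucleus-defined area of each cell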
# APP 5UTR inh: inhibitors of APP translation via 5'UTR reporter, primary screen, APP 5'UTR luciferase, SH-SY5Y cells | SH-SY5Y APP 5'UTR-luciferase reporter, luminescence | inhibition, % at 2 µM | 0.82% of 190,000 active;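 active = inhibition above a set limit, derived from the sample mean plus 3 SD, cut at about 45% in these data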
# Ba/F3 V617F tox: reduced viability of JAK2V617F-dependent Ba/F3 cells, primary screen, JAK2V617F inhibitor project, cell-based, Ba/F3 EpoR-JAK2V617F, luminescence; 1.1% of 220,000 active; ATP luminescence; inhibition, % at 5.6 µM;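 active = inhibition above the campaign mean plus 3 SD over all tested compounds, cut at about 24% in these data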;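 note: cytokine-independent growth of Ba/F3 cells driven by EpoR plus mutant JAK2; 0% = DMSO-treated cells and 100% = JAK inhibitor I control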
# * marks the source's active call; other numbers are inactive results; x = no result given.
SMILES,bCat nuc transl,BaF3 parental,L major viab,MT stabilizer,APP 5UTR inh,Ba/F3 V617F tox
CCNc1nc(SCC(=O)OC)nc(N(C)C)n1,-3.1,-0.2,-5.8,2.6,9.1,-5.2
COc1ccc(C(=O)Nc2cnc3sc(C)nn3c2=O)cc1,-1.0,1.5,-4.5,1.4,-12.5,-3.0
Cc1cc(/C=C2/SC(=S)N(c3ccc([N+](=O)[O-])cc3)C2=O)c(C)n1-c1cccnc1,4.9,1.0,91.0*,2.1,12.6,-2.1
O=C(CCl)N(c1ccccc1)c1c[nH]c2ccccc12,1.0,50.0*,97.3*,14.0,32.0,101.1*
Cc1ccc(C(=O)NCC(=O)OCC(=O)/C=C2\N(C)c3ccccc3C2(C)C)cc1C,0.5,4.7,4.2,3.9,7.6,-1.8
Cn1ncc(Cl)c1C(=O)N1CCN(C(=O)c2ccco2)CC1,-1.0,0.2,-7.8,6.1,-1.2,-1.0
CN(CCOc1ccccc1)S(=O)(=O)c1ccc2oc3ccccc3c2c1,0.4,3.7,55.5*,1.5,5.9,-1.4
CC1CCN(c2nc3ccc(C(=O)N4CCN(Cc5ccc6c(c5)OCO6)CC4)cc3s2)CC1,x,8.0,91.9*,5.4,-56.7,2.0
O=C(NCCOc1ccccc1)c1cc(C(=O)NCCOc2ccccc2)cc([N+](=O)[O-])c1,1.0,5.1,97.7*,2.3,-3.8,3.5
Cc1ccc(NC(=O)CCl)cc1S(=O)(=O)N1CCCCCC1,9.5,10.2,90.7*,9.4,2.4,9.1
O=C(CN1CCN(Cc2ccccc2Cl)CC1)N/N=C/c1cccs1,-1.0,-1.4,x,x,x,-1.6
C/C(=N\NC(=S)NCc1ccccc1)c1ccc2ccccc2c1OC(F)F,0.9,8.4,-2.8,1.8,-4.7,-3.6
NC(=O)[C@@H]1CCCN1Cc1nc(Cc2ccccc2Cl)no1,-2.2,4.6,-4.2,5.3,4.8,0.7
S=C(Nc1ccccn1)c1ccccn1,-7.1,0.2,98.4*,6.6,-71.4,-3.2
COc1ccc(Nc2c3c(nc4ccccc24)CCCC3)cc1OC,0.0,4.1,88.4*,2.2,-4.0,-0.3
COC(=O)c1cc2nc(-c3ccccc3)cc(C)n2n1,x,-2.8,-2.6,3.7,22.6,-4.6
CS(=O)(=O)N1CCc2cc(S(=O)(=O)N3CCN(Cc4ccc5c(c4)OCO5)CC3)ccc21,5.4,1.7,89.2*,4.0,4.2,-2.8
Cc1ccc(Nc2c([N+](=O)[O-])c(=O)oc3ccccc23)cc1,0.3,5.8,6.2,6.2,-8.1,-0.5
O=S1(=O)N=C(N2CCN(Cc3ccc4c(c3)OCO4)CC2)c2ccccc21,x,7.6,4.0,2.1,-1.2,2.9
Cc1ccccc1C(=O)NC(CC(C)C)C(=O)Nc1ccc(F)c([N+](=O)[O-])c1 (centres undefined),x,0.3,41.5,4.2,1.3,-4.3
CCN1/C(=C/c2cc[n+](CCCS(=O)(=O)[O-])c3ccccc23)Sc2ccccc21,-1.9,4.4,99.8*,10.7,-12.0,3.7
c1ccc(N/N=C2\CCCc3ccccc32)nc1,5.5,7.0,17.8,2.2,-3.7,3.7
Cc1cccc2cc(CN(Cc3cccnc3)C(=O)c3ccccc3F)c(Cl)nc12,-0.9,0.1,97.1*,1.4,-4.0,-4.3
Cc1cc(C2(c3ccc(O)c(C)c3)C(=O)Nc3ccccc32)ccc1O,-1.4,7.6,93.0*,1.4,-5.6,-1.3
CC(=O)N(C(C)=O)n1c(/C=C/c2cccc([N+](=O)[O-])c2)nc2ccccc2c1=O,1.5,4.0,13.8,3.1,1.2,2.4
SMILES,bCat nuc transl,BaF3 parental,L major viab,MT stabilizer,APP 5UTR inh,Ba/F3 V617F tox
OCC1CCCN(Cc2ccc(-c3ccccc3)cc2)C1 (centres undefined),-0.7,-1.3,95.6*,5.4,2.8,-2.5
Cc1cccc(OCC(O)CN2CC3(C)CC2CC(C)(C)C3)c1 (centres undefined),5.2,4.1,-0.1,3.7,49.4*,-1.8
CCCC(=O)Nc1nc(-c2ccc(Cl)s2)cs1,1.9,5.7,0.0,4.3,-20.2,2.5
CC(=O)NC12CC3CC(C)(C1)CC(NC(C)=O)(C3)C2,0.2,2.0,-3.7,4.0,2.5,1.4
CCN1C(=O)S/C(=C/c2cn(C)c3ccccc23)C1=O,0.1,-2.5,81.9*,3.9,11.9,-6.6
COc1ccccc1Nc1nc(-c2sc(NC(=O)C(C)(C)C)nc2C)cs1,3.0,6.0,99.7*,5.2,-4.5,-0.2
CCOC(=O)C1(Cc2ccccc2C(F)(F)F)CCN(C(C)CCn2cccn2)CC1 (centres undefined),0.6,2.6,49.0,3.5,3.2,-0.8
O=[N+]([O-])c1cccc2ccc(/C=C/c3ccc(Cl)cc3)nc12,-0.2,-0.2,-1.5,10.8,-23.3,-1.3
COc1ccccc1N1CCN(Cc2cc(Br)c(O)c3ncccc23)CC1,x,85.7*,100.4*,10.1,20.8,98.0*
Cc1nn(Cc2ccccc2)c(Cl)c1/C=C/C(=O)OC(C(=O)NC(N)=O)C(C)C (centres undefined),0.3,1.4,-6.5,1.7,4.2,-2.2
COc1cccc(/C=C/C(=O)c2c(O)cc(C)oc2=O)c1O,x,4.7,96.6*,2.5,-10.9,0.4
Cc1ccc(Cn2cccc(NC(=O)NC3CCCCC3)c2=O)cc1,0.7,4.7,85.8*,3.0,3.7,0.9
CN(C)CCCNC(=S)N1CCn2c(nc3ccccc32)C1,x,4.2,51.4*,2.3,-1.4,2.2
COc1ccc(NC(=O)Cn2nc(Cc3cccnc3)c3ccccc3c2=O)c(OC)c1,-1.1,-2.1,x,x,x,-5.8
COc1cc2c(cc1OC)CN(C(=O)c1cc3ccccc3oc1=O)CC2,0.6,13.9,-2.3,19.2*,10.9,8.3
CCc1ccc(NC(=O)C(=O)NCCOc2ccccc2Cl)cc1,3.2,6.3,3.9,26.0*,-20.1,-1.2
CC(NS(=O)(=O)c1ccc(Br)cc1)C(=O)NCCc1ccccc1 (centres undefined),1.5,6.8,-2.8,6.1,-13.0,0.7

# Compound activity: PubChem BioAssay, several laboratories
